In brackets after ≈: the same amount, converted by molar mass. Activity calls are given as the source filed them. No cut-off for these calls is given here.
Key:
[1] = test system: Staphylococcus aureus; experiment: Antibacterial activity against methicillin-susceptible Staphylococcus aureus clinical isolates after 24 hrs by CLSI […] broth microdilution method; assay type: functional; conditions: for MBC: read-out: MBC99.9
Method in brief: (§1)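 CLSI broth microdilution on clinical isolates. Log-phase bacteria in saline at 1–2 × 10⁵ CFU/mL were mixed with compounds diluted in LB, final 0.097–100 μg/mL, for 24 h at 37 °C. MIC is the lowest concentration with total growth inhibition. For MBC, clear wells were plated on sheep-blood agar for 18 h; >99.9% kill versus untreated control. Triplicate.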

[2] = test system: Enterococcus faecalis; experiment: Antibacterial activity against vancomycin-resistant Enterococcus faecalis clinical isolates after 24 hrs by CLSI […] broth microdilution method; assay type: functional; conditions: for MBC: read-out: MBC99.9; method in brief: as §1
[3] = test system: Mycobacterium tuberculosis; experiment: Antitubercular activity against Mycobacterium tuberculosis H37Rv by Alamar blue assay; assay type: functional
Method in brief: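 M. tuberculosis in 7H9 medium with ADC and 0.05% Tween 80; MIC by microplate Alamar Blue assay.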

[4] = test system: Enterococcus faecalis; experiment: Antibacterial activity against vancomycin-susceptible Enterococcus faecalis clinical isolates after 24 hrs by CLSI […] broth microdilution method; assay type: functional; conditions: for MBC: read-out: MBC99.9; method in brief: as §1
[5] = test system: Staphylococcus aureus; experiment: Antibacterial activity against Staphylococcus aureus; assay type: functional
[6] = test system: Staphylococcus aureus; experiment: Antibacterial activity against methicillin-resistant Staphylococcus aureus clinical isolates after 24 hrs by CLSI […] broth microdilution method; assay type: functional; conditions: for MBC: read-out: MBC99.9; method in brief: as §1
[7] = test system: Staphylococcus aureus; experiment: Antibacterial activity against […] Staphylococcus aureus ATCC 29213 after 16 hrs by spectrophotometric analysis; assay type: functional; conditions: ATCC 29213, 16 h
[8] = test system: Mycolicibacterium smegmatis; experiment: Inhibition of FtsZ polymerization in GFP-tagged Mycobacterium smegmatis assessed as presence of elongated cells with enlarged bacterial pole at 4 ug/ml by fluorescence-based microscopic analysis
Method in brief: (§2)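 GFP-expressing M. smegmatis or M. tuberculosis grown at subMIC concentrations on glass coverslips in 7H9/ADC/Tween 80. Cells were fixed with phosphate-buffered 4% paraformaldehyde and examined by fluorescence microscopy at 100× for cell morphology.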

[9] = test system: Mycobacterium tuberculosis; experiment: Inhibition of FtsZ polymerization in GFP-tagged Mycobacterium tuberculosis assessed as presence of elongated cells with enlarged bacterial pole at 4 ug/ml by fluorescence-based microscopic analysis; method in brief: as §2
[10] = test system: Staphylococcus aureus; experiment: Antibacterial activity against methicillin-susceptible Staphylococcus aureus; assay type: functional
[11] = molecular target: T1, Cell division protein FtsZ (Staphylococcus aureus) (UniProt P0A031); experiment: Inhibition of Staphylococcus aureus FtsZ assessed as increase in cell volume at 0.5 ug/ml after overnight incubation by phase-contrast light microscopic analysis
T1 sequence (whole entry): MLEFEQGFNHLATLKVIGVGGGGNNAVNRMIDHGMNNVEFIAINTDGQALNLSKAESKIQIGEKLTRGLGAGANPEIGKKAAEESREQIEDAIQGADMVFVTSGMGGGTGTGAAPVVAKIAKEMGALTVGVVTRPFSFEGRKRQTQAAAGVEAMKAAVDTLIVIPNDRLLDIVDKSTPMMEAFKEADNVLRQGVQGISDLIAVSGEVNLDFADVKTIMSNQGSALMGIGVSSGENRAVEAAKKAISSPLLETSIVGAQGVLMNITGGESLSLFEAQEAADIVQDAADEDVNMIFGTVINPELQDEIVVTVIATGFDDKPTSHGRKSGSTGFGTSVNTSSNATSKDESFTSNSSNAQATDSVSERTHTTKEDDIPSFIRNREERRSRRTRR
Method in brief: (§3)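 S. aureus grown overnight with compound at levels starting from the previously determined MIC. Untreated cultures served as negative control. Examined by phase-contrast microscopy at 630×.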

[12] = molecular target: T1, Cell division protein FtsZ (Staphylococcus aureus); experiment: Inhibition of Staphylococcus aureus FtsZ assessed as alteration in septum formation at 0.5 ug/ml after 16 hrs by transmission electron microscopic analysis
Method in brief: (§4)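 S. aureus at 10⁹ cells/ml grown 16 h at 37 °C with compound, untreated control included. Cells were pelleted at 3100 × g for 5 min, fixed in 2.5% glutaraldehyde in 0.1 M Na cacodylate pH 7.4 for 1 h at 4 °C, post-fixed in 1% OsO₄ for 1 h at 4 °C, and examined by TEM for septum and ultrastructure.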

[13] = Cytotoxicity against human MRC5 cells assessed as reduction in cell viability after 24 hrs by MTT assay; assay type: toxicity, cell-based; conditions: mrc5, 24 h
Method in brief: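 MRC-5 lung fibroblasts (DMEM, 10% heat-inactivated calf serum, 37 °C, 5% CO₂) at 10⁴ cells/well were exposed 24 h to twofold serial dilutions in DMEM. Then 1 mg/ml MTT in serum-free DMEM for 3 h, DMSO solubilisation, A570. Cytotoxicity % = 100 − (sample OD/untreated OD) × 100; TD₅₀/TD₉₀ are concentrations cutting viability 50/90%.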

[14] = Therapeutic index, ratio of TD90 for human MRC5 cells to MBC for […] Staphylococcus aureus ATCC 29213; assay type: cell-based; conditions: read-out: TI
Method in brief: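 Ratio of TD₉₀ (MTT assay on MRC-5, 24 h exposure) to MBC against MRSA ATCC 29213 (LB tube assay, wash-out and overnight regrowth by OD600).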

[15] = test system: Mycobacterium tuberculosis; experiment: Inhibition of FtsZ polymerization in GFP-tagged Mycobacterium tuberculosis assessed as presence of elongated cells with enlarged bacterial pole at 8 ug/ml by fluorescence-based microscopic analysis; method in brief: as §2
[16] = test system: Mycolicibacterium smegmatis; experiment: Inhibition of FtsZ polymerization in GFP-tagged Mycobacterium smegmatis assessed as presence of elongated cells with enlarged bacterial pole at 0.5 ug/ml by fluorescence-based microscopic analysis; method in brief: as §2
[17] = molecular target: T1, Cell division protein FtsZ (Staphylococcus aureus); experiment: Inhibition of Staphylococcus aureus FtsZ assessed as alteration in septum formation at 0.25 ug/ml after 16 hrs by transmission electron microscopic analysis; method in brief: as §4
[18] = molecular target: T1, Cell division protein FtsZ (Staphylococcus aureus); experiment: Inhibition of Staphylococcus aureus FtsZ assessed as bacterial swelling at 0.25 ug/ml after overnight incubation by phase-contrast light microscopic analysis; method in brief: as §3
[19] = molecular target: T1, Cell division protein FtsZ (Staphylococcus aureus); experiment: Inhibition of Staphylococcus aureus FtsZ assessed as increase in cell volume at 0.25 ug/ml after overnight incubation by phase-contrast light microscopic analysis; method in brief: as §3
[20] = molecular target: T1, Cell division protein FtsZ (Staphylococcus aureus); experiment: Inhibition of Staphylococcus aureus FtsZ assessed as cellular desegregation at 0.25 ug/ml after overnight incubation by phase-contrast light microscopic analysis; method in brief: as §3

SMILES: NC(=O)c1c(F)ccc(OCC2COc3ccccc3O2)c1F (stereo not given)
- MIC90 [1]: 3.12 µg/mL
- MBC [1]: 12.5 µg/mL
- MIC90 [2]: 25 µg/mL (≈ 77.8 µM)
- MBC [2]: 50 µg/mL (≈ 156 µM)
- MIC [3]: 16 µg/mL (≈ 49.8 µM)
- MIC90 [4]: 25 µg/mL (≈ 77.8 µM)
- MBC [4]: 50 µg/mL (≈ 156 µM)
- MIC [5]: 5 µg/mL (≈ 15.6 µM)
- MIC90 [6]: 3.12 µg/mL
- MBC [6]: 6.25 µg/mL (≈ 19.5 µM)

SMILES: NC(=O)c1c(F)ccc(OC(CO)COc2ccccc2)c1F (stereo not given)
- MIC [7]: > 100 µg/mL

SMILES: NC(=O)c1c(F)ccc(OC[C@@H]2COc3ccc(Cl)cc3O2)c1F
- inhibition [8]: Active
- MIC90 [1]: 0.5 µM
- MBC [1]: 1 µM
- MIC90 [2]: 25 µg/mL (≈ 70.3 µM)
- MBC [2]: 50 µg/mL (≈ 141 µM)
- MIC [3]: 8 µg/mL (≈ 22.5 µM)
- inhibition [9]: Active
- MIC90 [10]: 0.7 µM (≈ 0.249 µg/mL)
- MIC90 [4]: 25 µg/mL (≈ 70.3 µM)
- MBC [4]: 50 µg/mL (≈ 141 µM)
- inhibition [11]: Active
- inhibition [12]: Active
- MIC90 [6]: 1 µM
- MBC [6]: 0.78 µg/mL (≈ 2.19 µM)

SMILES: NC(=O)c1c(F)ccc(OCC2COc3ccc(Br)cc3O2)c1F (stereo not given)
- MBC [7]: 0.625 µg/mL (≈ 1.56 µM)
- MIC [7]: 0.625 µg/mL (≈ 1.56 µM)
- TD90 [13]: > 800 µg/mL
- selectivity ratio [14]: > 1280

SMILES: N#Cc1ccc2c(c1)OC(COc1ccc(F)c(C(N)=O)c1F)CO2 (stereo not given)
- MBC [7]: 2.5 µg/mL (≈ 7.22 µM)
- MIC [7]: 1.25 µg/mL (≈ 3.61 µM)

SMILES: NC(=O)c1c(F)ccc(OCC2COc3ccc(F)cc3O2)c1F (stereo not given)
- MBC [7]: 2.5 µg/mL (≈ 7.37 µM)
- MIC [7]: 2.5 µg/mL (≈ 7.37 µM)

SMILES: NC(=O)c1c(F)ccc(OCC2COc3ccc([N+](=O)[O-])cc3O2)c1F (stereo not given)
- MBC [7]: 2.5 µg/mL (≈ 6.83 µM)
- MIC [7]: 1.25 µg/mL (≈ 3.41 µM)

SMILES: C=Cc1ccc2c(c1)OC(COc1ccc(F)c(C(N)=O)c1F)CO2 (stereo not given)
- MBC [7]: 1.25 µg/mL (≈ 3.6 µM)
- MIC [7]: 0.625 µg/mL (≈ 1.8 µM)
- TD90 [13]: > 800 µg/mL
- selectivity ratio [14]: > 640

SMILES: NC(=O)c1c(F)ccc(OCC2CCc3ccccc3C2)c1F (stereo not given)
- MIC [7]: > 100 µg/mL

SMILES: CCCCNC(=O)c1ccc2c(c1)OC(COc1ccc(F)c(C(N)=O)c1F)CO2 (stereo not given)
- MIC [7]: > 100 µg/mL

SMILES: CCCCCCCCCOc1ccc(F)c(C(N)=O)c1F
- MBC [7]: 1 µg/mL (≈ 3.34 µM)
- MIC [7]: 1 µg/mL (≈ 3.34 µM)
- inhibition [15]: Active
- TD90 [13]: > 200 µg/mL
- inhibition [16]: Active
- MIC90 [1]: 0.19 µg/mL
- MBC [1]: 0.19 µg/mL
- MIC90 [2]: 12.5 µg/mL (≈ 41.8 µM)
- MBC [2]: 25 µg/mL (≈ 83.5 µM)
- inhibition [17]: Active
- MIC [3]: 16 µg/mL (≈ 53.4 µM)
- MIC90 [4]: 6.25 µg/mL (≈ 20.9 µM)
- MBC [4]: 12.5 µg/mL (≈ 41.8 µM)
- selectivity ratio [14]: > 200
- inhibition [18]: Active
- inhibition [19]: Active
- inhibition [20]: Active
- MIC90 [6]: 0.39 µg/mL
- MBC [6]: 0.78 µg/mL (≈ 2.61 µM)

Source: ChEMBL document CHEMBL3856196, “3-(Benzodioxan-2-ylmethoxy)-2,6-difluorobenzamides bearing hydrophobic substituents at the 7-position of the benzodioxane nucleus potently inhibit methicillin-resistant Sa and Mtb cell division” (Eur J Med Chem, 2016)
